The record followed here is ChEMBL document CHEMBL4308843, “Identification of ABX-1431, a Selective Inhibitor of Monoacylglycerol Lipase and Clinical Candidate for Treatment of Neurological Disorders” (J Med Chem, 2018).

Each structure is given as a SMILES string. Active and inactive are the calls of the source. The calls are words filed in the database; no cut-off is given here.

For orientation: IC50 means the point on the concentration scale where inhibition reaches its midpoint. As usually defined, the Cmax is the maximum level reached in the sampled fluid or tissue. As usually defined, the ED50 is the dose that gives a 50% effect, or the effect in half of the subjects. As usually defined, the Tmax is the time at which the peak concentration occurs. Usually IC20 stands for the concentration at which the effect reaches the 20% level. Low readings indicate an effect from little substance, high ones a need for much substance.

For one data set, the species on record is Canis lupus familiaris. Description: Inhibition of MGLL in dog brain membrane homogenates at 0.001 to 10 uM preincubated for 30 mins followed by FP-Rh addition after 30 mins by gel-based ABPP assay. It counts as cell membranes. The procedure, abridged:
(§1)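 Brain membrane homogenates (1 mg/mL protein) were preincubated with 0.001-10 µM inhibitor or DMSO for 30 min at 37°C, then labelled with 1 µM FP-Rh for 30 min at 25°C. Reactions were quenched in SDS-PAGE loading buffer, run on 10% gels and scanned in-gel. MGLL band intensities were normalised to DMSO (100%).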

Another data set has as its target Cytochrome P450 2C9 (Homo sapiens, UniProt P11712). Description: Inhibition of recombinant human CYP2C9. Format: ADME.
Data set [1] in a line: Cmax in Sprague-Dawley rat at 5 mg/kg, po by LC-MS analysis. It counts as ADME, organism-based. On the set-up: dose 5 mg/kg, route oral. The settings on record: in vivo. In outline:
(§2)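 Rats (n = 3 per route) were dosed at 1 mg/kg iv (70% PEG400 in HPBCD/saline) or 5 mg/kg po (70% PEG400 in 0.5% CMC/saline), fasted overnight to 4 h post-dose. Jugular-catheter blood (~100 µL) was sampled to 24 h into 400 µL acetonitrile to stop esterases. Samples were quantified by HPLC-MS/MS, with noncompartmental analysis.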

Data set [2] has as its target T1, Solute carrier family 22 member 2 (Homo sapiens, UniProt O15244).
T1 sequence (O15244 whole entry): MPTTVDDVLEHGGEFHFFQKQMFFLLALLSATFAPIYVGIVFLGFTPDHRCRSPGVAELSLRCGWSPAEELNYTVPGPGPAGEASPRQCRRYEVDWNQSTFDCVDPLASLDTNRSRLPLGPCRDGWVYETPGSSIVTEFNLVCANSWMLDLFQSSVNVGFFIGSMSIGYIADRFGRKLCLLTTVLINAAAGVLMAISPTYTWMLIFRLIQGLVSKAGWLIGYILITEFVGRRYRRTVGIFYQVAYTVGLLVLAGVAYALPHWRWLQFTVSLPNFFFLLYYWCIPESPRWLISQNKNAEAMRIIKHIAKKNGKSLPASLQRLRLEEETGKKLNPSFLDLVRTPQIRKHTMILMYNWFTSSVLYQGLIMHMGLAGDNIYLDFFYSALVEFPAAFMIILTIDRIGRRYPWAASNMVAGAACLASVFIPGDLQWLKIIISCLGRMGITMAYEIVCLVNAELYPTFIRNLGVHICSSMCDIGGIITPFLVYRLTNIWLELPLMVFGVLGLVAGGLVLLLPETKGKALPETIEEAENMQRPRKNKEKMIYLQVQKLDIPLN
Briefly: Inhibition of OCT2 (unknown origin) at 10 uM. Format: ADME.

Data set [3] concerns Mus musculus. Description: In vivo inhibition of ABHD6 in ICR mouse brain at 25 mg/kg, po measured at 4 hrs post dose in presence of FP-Rh probe by gel-based ABPP assay. It counts as functional, organism-based.
Data set [4] can be described thus: Inhibition of BCRP (unknown origin) at 10 uM. It counts as ADME. The note with it: human.
Data set [5] can be described thus: Clearance in Sprague-Dawley rat at 1 mg/kg, iv or 5 mg/kg, po by LC-MS analysis. The note with it: in vivo. It counts as ADME, organism-based. In outline:
as §2

Data set [6] can be described thus: Volume of distribution at steady state in Beagle dog at 1 mg/kg, iv or 1 mg/kg, po by LC-MS analysis. It counts as ADME, organism-based, Canis lupus familiaris. The note with it: in vivo, read-out: Vdss. The procedure, abridged:
(§3)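 Male beagle dogs (n = 3 per route), 10–12 months old, were dosed at 1 mg/kg iv or po in PEG400/ethanol/PBS (7/2/1), fasted overnight to 2 h post-dose. Peripheral venous blood was sampled to 24 h into K2EDTA and plasma frozen at −80 °C. Plasma was quantified by HPLC-MS/MS, with noncompartmental analysis.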

A further data set addresses Cytochrome P450 2D6 (Homo sapiens, UniProt P10635). Description: Inhibition of recombinant human CYP2D6. Format: ADME.
Data set [7] has as its system Rattus norvegicus. Description: In vivo inhibition of MGLL in po dosed Sprague-Dawley rat brain assessed as increase in 2-AG measured at 4 hrs post dose by LC-MS/MS analysis. Format: functional, organism-based. The procedure, abridged: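 Male Sprague Dawley rats, 6–12 weeks old, single oral doses 0.03–10 mg/kg in 0.5% methylcellulose, 5 mL/kg. Killed 4 h post-dose; forebrain section (~100–200 mg) from one hemisphere analysed for 2-AG by LC-MS/MS.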

The test system of data set [8] is Mus musculus. Briefly: In vivo inhibition of MGLL in ICR mouse brain at 25 mg/kg, po measured at 4 hrs post dose in presence of FP-Rh probe by gel-based ABPP assay. It counts as functional, organism-based.
A short description of data set [9]: Clearance in Beagle dog at 1 mg/kg, iv or 1 mg/kg, po by LC-MS analysis. The settings on record: in vivo. It counts as ADME, organism-based, Canis lupus familiaris. The procedure, abridged:
as §3

Data set [10] concerns the target T2, Monoglyceride lipase (Mus musculus) (UniProt O35678).
T2 sequence (whole entry): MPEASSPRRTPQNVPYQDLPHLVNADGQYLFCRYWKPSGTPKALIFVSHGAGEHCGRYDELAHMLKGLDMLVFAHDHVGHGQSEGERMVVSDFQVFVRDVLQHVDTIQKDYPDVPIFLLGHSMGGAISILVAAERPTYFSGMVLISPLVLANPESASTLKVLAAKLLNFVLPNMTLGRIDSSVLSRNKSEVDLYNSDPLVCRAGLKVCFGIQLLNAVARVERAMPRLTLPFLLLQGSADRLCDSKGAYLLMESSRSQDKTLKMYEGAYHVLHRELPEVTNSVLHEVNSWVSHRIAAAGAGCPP
Description: Inhibition of MGLL in mouse brain membrane homogenates at 0.001 to 10 uM preincubated for 30 mins followed by FP-Rh addition after 30 mins by gel-based ABPP assay. It counts as cell membranes. In outline:
as §1

The target of another data set is Cytochrome P450 3A4 (Homo sapiens, UniProt P08684). Briefly: Inhibition of recombinant human CYP3A4. It counts as ADME.
Data set [11] has as its system Rattus norvegicus. Description: Antinociceptive activity in po dosed Sprague-Dawley rat brain assessed as inhibition of CES1c activity measured after 4 hrs post dose in presence of FP-Rh probe by gel-based ABPP assay. It counts as functional. The procedure, abridged:
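Male Sprague Dawley rats, 6–12 weeks old, given single oral doses (0.03–10 mg/kg) in 0.5% methylcellulose at 5 mL/kg. Brains were taken 4 h post-dose and forebrain sections excised from one hemisphere. Brain proteome was labeled with FP-Rh (1 µM, 30 min) and analyzed by SDS-PAGE with in-gel fluorescence. Band intensity was normalized to vehicle.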

A short description of data set [12]: Tmax in Beagle dog at 1 mg/kg, iv or 1 mg/kg, po by LC-MS analysis. It counts as ADME, organism-based, Canis lupus familiaris. The settings on record: in vivo. The procedure, abridged: as §3
For another data set, the target named is Cytochrome P450 3A5 (Homo sapiens, UniProt P20815). Description: Inhibition of recombinant human CYP3A5. Format: ADME.
The nature of data set [13]: Cmax in Beagle dog at 1 mg/kg, po by LC-MS analysis. The settings on record: in vivo.
In another data set the target is hERG (KCNH2) (Homo sapiens, UniProt Q12809). Description: Inhibition of human ERG.
hERG (KCNH2), sequence (Q12809 whole entry): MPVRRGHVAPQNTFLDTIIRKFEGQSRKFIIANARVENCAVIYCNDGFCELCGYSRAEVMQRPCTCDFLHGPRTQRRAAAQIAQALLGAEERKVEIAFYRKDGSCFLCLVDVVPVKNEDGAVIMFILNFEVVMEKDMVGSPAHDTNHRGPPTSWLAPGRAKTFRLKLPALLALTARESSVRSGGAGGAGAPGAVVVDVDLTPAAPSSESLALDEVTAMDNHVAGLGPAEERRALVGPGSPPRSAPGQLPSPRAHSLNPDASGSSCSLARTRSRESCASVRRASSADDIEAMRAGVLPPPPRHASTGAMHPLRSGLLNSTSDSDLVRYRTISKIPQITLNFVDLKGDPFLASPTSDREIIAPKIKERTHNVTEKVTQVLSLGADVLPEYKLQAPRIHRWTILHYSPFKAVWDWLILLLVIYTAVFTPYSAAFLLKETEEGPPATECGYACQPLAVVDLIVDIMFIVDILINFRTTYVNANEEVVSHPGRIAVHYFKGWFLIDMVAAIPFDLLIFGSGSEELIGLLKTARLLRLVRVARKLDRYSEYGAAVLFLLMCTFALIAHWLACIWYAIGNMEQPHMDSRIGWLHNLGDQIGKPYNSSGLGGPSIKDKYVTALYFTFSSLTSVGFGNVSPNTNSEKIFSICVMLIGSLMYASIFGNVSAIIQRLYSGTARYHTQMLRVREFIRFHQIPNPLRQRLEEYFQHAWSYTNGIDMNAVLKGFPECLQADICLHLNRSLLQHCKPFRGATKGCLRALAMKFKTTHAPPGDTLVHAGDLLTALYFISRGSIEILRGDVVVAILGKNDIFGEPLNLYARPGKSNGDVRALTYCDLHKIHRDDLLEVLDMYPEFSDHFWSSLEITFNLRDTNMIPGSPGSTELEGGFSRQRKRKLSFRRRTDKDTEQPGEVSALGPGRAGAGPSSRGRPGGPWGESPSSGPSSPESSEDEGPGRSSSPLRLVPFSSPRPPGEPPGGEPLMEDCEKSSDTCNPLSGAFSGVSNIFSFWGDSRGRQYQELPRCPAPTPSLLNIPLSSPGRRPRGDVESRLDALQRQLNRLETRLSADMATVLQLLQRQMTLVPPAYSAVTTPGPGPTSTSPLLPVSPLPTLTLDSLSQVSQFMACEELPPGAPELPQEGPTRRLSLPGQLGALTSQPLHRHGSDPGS

Cytochrome P450 3A5, sequence (P20815 whole entry): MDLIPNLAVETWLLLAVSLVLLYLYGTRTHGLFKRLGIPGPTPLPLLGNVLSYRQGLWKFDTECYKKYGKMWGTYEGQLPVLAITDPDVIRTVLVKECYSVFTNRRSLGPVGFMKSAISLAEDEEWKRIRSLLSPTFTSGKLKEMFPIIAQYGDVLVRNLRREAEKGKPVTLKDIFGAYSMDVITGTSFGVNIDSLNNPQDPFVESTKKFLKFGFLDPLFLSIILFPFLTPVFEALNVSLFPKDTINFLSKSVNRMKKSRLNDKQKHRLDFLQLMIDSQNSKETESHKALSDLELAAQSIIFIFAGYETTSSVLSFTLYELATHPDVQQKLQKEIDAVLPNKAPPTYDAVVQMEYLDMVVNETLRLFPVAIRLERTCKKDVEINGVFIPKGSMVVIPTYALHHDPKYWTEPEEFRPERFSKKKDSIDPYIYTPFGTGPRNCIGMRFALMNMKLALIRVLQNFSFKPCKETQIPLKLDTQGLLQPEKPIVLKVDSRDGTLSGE
Cytochrome P450 2C9, sequence (P11712 whole entry): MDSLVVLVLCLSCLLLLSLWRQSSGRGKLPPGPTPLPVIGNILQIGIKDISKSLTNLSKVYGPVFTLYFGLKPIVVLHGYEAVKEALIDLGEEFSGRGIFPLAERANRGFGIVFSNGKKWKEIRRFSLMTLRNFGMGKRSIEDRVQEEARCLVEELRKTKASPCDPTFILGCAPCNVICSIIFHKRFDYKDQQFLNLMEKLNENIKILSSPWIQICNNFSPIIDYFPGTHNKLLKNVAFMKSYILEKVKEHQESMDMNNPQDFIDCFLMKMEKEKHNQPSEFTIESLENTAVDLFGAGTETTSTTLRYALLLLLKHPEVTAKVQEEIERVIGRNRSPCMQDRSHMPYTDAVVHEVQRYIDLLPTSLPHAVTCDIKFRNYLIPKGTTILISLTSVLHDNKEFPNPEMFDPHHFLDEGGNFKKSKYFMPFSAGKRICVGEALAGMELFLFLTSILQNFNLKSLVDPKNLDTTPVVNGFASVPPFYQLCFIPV
Cytochrome P450 3A4, sequence (P08684 whole entry): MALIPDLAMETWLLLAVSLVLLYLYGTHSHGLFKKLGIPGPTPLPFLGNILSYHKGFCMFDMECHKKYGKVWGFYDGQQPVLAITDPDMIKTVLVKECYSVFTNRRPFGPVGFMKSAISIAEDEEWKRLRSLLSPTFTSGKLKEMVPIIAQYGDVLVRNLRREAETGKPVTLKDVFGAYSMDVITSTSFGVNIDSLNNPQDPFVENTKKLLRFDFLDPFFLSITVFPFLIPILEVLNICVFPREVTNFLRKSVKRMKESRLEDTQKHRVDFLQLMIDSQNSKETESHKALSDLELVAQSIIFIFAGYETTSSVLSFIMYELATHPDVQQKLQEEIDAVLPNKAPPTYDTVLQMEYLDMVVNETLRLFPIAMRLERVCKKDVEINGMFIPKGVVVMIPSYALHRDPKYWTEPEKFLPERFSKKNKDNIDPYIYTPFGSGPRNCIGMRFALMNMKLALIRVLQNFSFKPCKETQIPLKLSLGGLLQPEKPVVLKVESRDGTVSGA
Cytochrome P450 2D6, sequence (P10635 whole entry): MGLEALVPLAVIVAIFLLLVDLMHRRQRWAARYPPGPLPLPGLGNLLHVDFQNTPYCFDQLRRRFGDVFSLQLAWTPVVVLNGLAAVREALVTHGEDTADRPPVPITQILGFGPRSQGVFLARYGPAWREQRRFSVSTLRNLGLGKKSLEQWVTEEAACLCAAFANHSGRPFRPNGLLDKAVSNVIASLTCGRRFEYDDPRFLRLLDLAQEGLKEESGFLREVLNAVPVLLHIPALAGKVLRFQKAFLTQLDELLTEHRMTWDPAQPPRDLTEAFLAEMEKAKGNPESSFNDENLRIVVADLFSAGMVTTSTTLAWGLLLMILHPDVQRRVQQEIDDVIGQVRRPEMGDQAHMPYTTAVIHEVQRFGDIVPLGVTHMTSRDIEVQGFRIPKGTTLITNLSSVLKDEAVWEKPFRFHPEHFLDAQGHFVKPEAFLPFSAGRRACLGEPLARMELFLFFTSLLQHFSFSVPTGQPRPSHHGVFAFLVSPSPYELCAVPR

Regarding `O=C(OC(C(F)(F)F)C(F)(F)F)N1CCN(Cc2ccc(C(F)(F)F)cc2N2CCCC2)CC1` [ELCUBRAGISTAT], the inhibition entry (in the data set filed under Canis lupus familiaris; with Mus musculus [3]; in the data set on Mus musculus [8]; in [10]) was “Active” throughout. The IC50 at Cytochrome P450 2C9 is greater than 50 µM; at Cytochrome P450 2D6, 6.5 µM; at Cytochrome P450 3A4, greater than 50 µM; on Cytochrome P450 3A5, greater than 50 µM. Moreover, the Cmax in data set [1] turned out to be 688 nM; in data set [13], 777 nM. The “inhibition (INH)” value in [2] and in data set [4] was “Not Active” throughout. Moreover, the figures for the clearance in [5] and in data set [9] were 14.7 mL/min/kg and 6.3 mL/min/kg, respectively. Besides, the Vd in [6] was 1.2 L/kg. The inhibition result in the data set on Rattus norvegicus [7] was “Dose-dependent effect”. In the data set on Rattus norvegicus [11], the ED50 was 1.2 mg/kg. For the same molecule, the Tmax in [12] worked out at 1 h. The 20% effect concentration (IC20) at hERG (KCNH2) came out at 7 µM.
